# What was measured:
# [1] = tested on: patients with previously treated, advanced solid tumors; assay: Phase 1 dose escalation study: safety and tolerability; type: in vivo, human
# [2] = Plasma pharmacokinetics of SLC-0111 after single and repeated dosing; type: in vivo, human; conditions: for AUC(0-t) / Tmax: human, plasma, oral; for AUC(0-t): AUC(0-24), Day 1, mean; for Tmax: range of cohort means
# advanced solid tumors = assay: Tumor response; type: in vivo, human
# Summary of the method: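 Patients with previously treated advanced solid tumours were enrolled in an open-label 3+3 escalation. The test compound was given as an oral liquid (100 mg/mL in lecithin/propylene glycol/PEG/TPGS vehicle) once daily, ≥2 h from meals, in 28-day cycles. CT/MRI was scored by RECIST v1.1 (CR/PR/SD/PD) every 8 weeks (±7 d) until progression, discontinuation or consent withdrawal. SD duration was counted in cycles.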
# rats = assay: GLP 28-day toxicology study in rats; type: in vivo, rat; conditions: highest dose tested in rats, 28-day GLP
structure (smiles),measurement,setting,value
"NS(=O)(=O)c1ccc(NC(=O)Nc2ccc(F)cc2)cc1 [SLC-0111, 4-[(4-fluorophenyl)carbamoyl]amino-benzene sulfonamide]",Dose-limiting toxicities (in words),"[1]; 500, 1000 and 2000 mg, cycle 1, 10 evaluable patients",No protocol defined DLTs were observed
same,"Hypophosphatemia, Grade of the grade 3-4 events (CTCAE)",[1]; Cohort 1 (500 mg),3
same,"Fatigue, Grade of the grade 3-4 events (CTCAE)",[1]; Cohort 2 (1000 mg),3
same,"Pulmonary embolism (SAE), Grade (CTCAE)",[1]; Cohort 2 (1000 mg),3
same,"Alanine Transaminase, Grade of the grade 3-4 events (CTCAE)",[1]; Cohort 3 (2000 mg),3
same,"Clostridium entercolitis (SAE), Grade (CTCAE)",[1]; Cohort 3 (2000 mg),3
same,"Fatigue, Grade of the grade 3-4 events (CTCAE)",[1]; Cohort 3 (2000 mg),3
same,"Hepatobiliary disorder (SAE), Grade (CTCAE)",[1]; Cohort 3 (2000 mg),3
same,"Hypophosphatemia, Grade of the grade 3-4 events (CTCAE)",[1]; Cohort 3 (2000 mg),3
same,Total treatment emergent AEs reported over the course of the study,"[1]; all cohorts, 17 patients",184
same,Treatment emergent AEs considered related to SLC-0111,"[1]; all cohorts, 17 patients",91
same,SAEs recorded across the entire study group,"[1]; all cohorts, only hepatobiliary disorder drug related",Three
same,Tolerability (in words),[1]; doses of 1000 mg daily or below,generally well tolerated
same,Maximum tolerated dose,[1]; doses up to 2000 mg daily,not established
same,Recommended phase II dose (RP2D),"[1]; oral liquid formulation, once daily",1000 mg/day
same,Day 28/Day 1 AUC(0-24) ratio,[2]; 500 mg/d,2.01±0.879
same,Day 28/Day 1 Cmax±SD ratio,[2]; 500 mg/d,1.32±0.298
same,Day 28/Day 1 AUC(0-24) ratio,[2]; 1000 mg/d,1.47±1.42
same,Day 28/Day 1 Cmax±SD ratio,[2]; 1000 mg/d,1.17±1.02
same,Day 28/Day 1 AUC(0-24) ratio,[2]; 2000 mg/d,2.18±0.247
same,Day 28/Day 1 Cmax±SD ratio,[2]; 2000 mg/d,3.70±4.30
same,Dose proportionality of exposure (in words),"[2]; Cmax and AUC(0-24), days 1 and 28, 500-2000 mg",generally dose proportional
same,AUC(0-t),"[2]; 500 mg, 500 mg, N=3",33000 ng·h/mL
same,AUC(0-t),"[2]; 1000 mg, 1000 mg, N=3",70000 ng·h/mL
same,AUC(0-t),"[2]; 2000 mg, 2000 mg, N=2",94000 ng·h/mL
same,Tmax,"[2]; Day 1, 500-2000 mg cohorts",2.46 to 6.05 h
same,Tmax,"[2]; Day 28, 500-2000 mg cohorts",2.61 to 5.02 h
same,Objective responses,advanced solid tumors; all cohorts,no objective responses were observed
same,"Stable disease maintained, number of 28-day cycles","advanced solid tumors; cohort 1 (500 mg), one patient with sarcoma of spine",10 cycles
same,Stable disease up to cycle,"advanced solid tumors; cohort 3 (2000 mg), one patient with colorectal cancer",≤ 7
same,"Prolonged stable disease (SD), duration",advanced solid tumors; observed in 2 patients,> 24 weeks
same,Severe toxic dose in 10% (STD10) of treated rodents,rats,500 mg/kg/day

# — publication PMC7323835 (American Journal of Clinical Oncology, 2020)
